ChEMBL document CHEMBL1154044, “5-Nitro-2-furyl derivative actives against Trypanosoma cruzi: preliminary in vivo studies” (Eur J Med Chem, 2009)
Activity calls are given as the source filed them. The rule behind the calls is not given here.

Tests used:
Mus musculus [1] = assay: Toxicity in CD1 mouse heart at 300 mg/kg, ip after 3 days by histological study; format: organism-based; parameters: dose 300 mg/kg, route intraperitoneal; conditions: in vivo, 72 h
Method in brief: (§1)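 Healthy female CD1 mice (20–22 g), 5–7 per group, given a single oral (intragastric) or i.p. dose in saline:Tween 80 (4:1) vehicle. Sacrificed on day 3 after ether anaesthesia. Organs fixed in 10% aqueous formalin for histology. Scored against untreated animals from no change to +++ (many changes).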

Mus musculus [2] = assay: Toxicity in CD1 mouse brain at 450 mg/kg, po after 3 days by histological study; format: organism-based; parameters: dose 450 mg/kg, route oral; conditions: in vivo, 72 h; method in brief: as §1
Trypanosoma cruzi [3] = assay: Antitrypanosomal activity against Trypanosoma cruzi infected in po dosed CD1 mouse assessed as prevention of inflammatory infiltrates in heart administered daily for 14 days measured on day 45; format: functional, organism-based
Method in brief: (§2)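 T. cruzi, a Uruguayan patient isolate, was inoculated intradermally into 2-month-old female CD1 mice (20–22 g). Dosing began on day 15 after parasitaemia was observed. Drugs were suspended in saline:Tween 80 (4:1) and given by intragastric syringe once daily for 14 days, with untreated controls. On day 45 after treatment start, heart and muscle sections were scored by two independent observers for amastigotes and inflammatory infiltrates. Groups had 5–7 mice.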

Mus musculus [4] = assay: Toxicity in CD1 mouse intestine at 300 mg/kg, ip after 3 days by histological study; format: organism-based; parameters: dose 300 mg/kg, route intraperitoneal; conditions: in vivo, 72 h; method in brief: as §1
Mus musculus [5] = assay: Toxicity in CD1 mouse intestine at 450 mg/kg, po after 3 days by histological study; format: organism-based; parameters: dose 450 mg/kg, route oral; conditions: in vivo, 72 h; method in brief: as §1
Mus musculus [6] = assay: Toxicity in CD1 mouse assessed as leukocyte level at 300 mg/kg, ip after 3 days; format: organism-based; parameters: dose 300 mg/kg, route intraperitoneal; conditions: in vivo, 72 h
Method in brief: (§3)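 Healthy female CD1 mice (5–7 per group) received a single oral dose of 450 mg/kg or an i.p. dose of 300 mg/kg, with vehicle controls. On day 3 they were sacrificed under ether anaesthesia. Blood was drawn from the subclavian artery and kept at 0 °C in EDTA or heparin. Leukocytes, haemoglobin, haematocrit, GPT and GOT were measured within 24 h and compared with normal ranges.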

Mus musculus [7] = assay: Toxicity in CD1 mouse kidney at 450 mg/kg, po after 3 days by histological study; format: organism-based; parameters: dose 450 mg/kg, route oral; conditions: in vivo, 72 h; method in brief: as §1
Mus musculus [8] = assay: Toxicity in CD1 mouse assessed as haemoglobin level at 300 mg/kg, ip after 3 days; format: organism-based; parameters: dose 300 mg/kg, route intraperitoneal; conditions: in vivo, 72 h; method in brief: as §3
Trypanosoma cruzi [9] = assay: Antitrypanosomal activity against Trypanosoma cruzi infected in po dosed CD1 mouse assessed as prevention of amastigote nest in smooth muscle administered daily for 14 days measured on day 45; format: functional, organism-based; conditions: Muscle tissue; method in brief: as §2
Trypanosoma cruzi [10] = assay: Antitrypanosomal activity against Trypanosoma cruzi infected in po dosed CD1 mouse assessed as prevention of inflammatory infiltrates in smooth muscle administered daily for 14 days measured on day 45; format: functional, organism-based; conditions: Muscle tissue; method in brief: as §2
Mus musculus [11] = assay: Toxicity in CD1 mouse liver at 300 mg/kg, ip after 3 days by histological study; format: organism-based; parameters: dose 300 mg/kg, route intraperitoneal; conditions: in vivo, 72 h; method in brief: as §1
Mus musculus [12] = assay: Toxicity in CD1 mouse heart at 450 mg/kg, po after 3 days by histological study; format: organism-based; parameters: dose 450 mg/kg, route oral; conditions: in vivo, 72 h; method in brief: as §1
Mus musculus [13] = assay: Toxicity in CD1 mouse lung at 450 mg/kg, po after 3 days by histological study; format: organism-based; parameters: dose 450 mg/kg, route oral; conditions: in vivo, 72 h; method in brief: as §1
Mus musculus [14] = assay: Toxicity in CD1 mouse assessed as glutamic-pyruvate transaminase level at 300 mg/kg, ip after 3 days; format: organism-based; parameters: dose 300 mg/kg, route intraperitoneal; conditions: in vivo, 72 h; method in brief: as §3
Mus musculus [15] = assay: Toxicity in CD1 mouse liver at 450 mg/kg, po after 3 days by histological study; format: organism-based; parameters: dose 450 mg/kg, route oral; conditions: in vivo, 72 h; method in brief: as §1
Mus musculus [16] = assay: Toxicity in CD1 mouse kidney at 300 mg/kg, ip after 3 days by histological study; format: organism-based; parameters: dose 300 mg/kg, route intraperitoneal; conditions: in vivo, 72 h; method in brief: as §1
Mus musculus [17] = assay: Toxicity in CD1 mouse assessed as increase in weight respect to day zero at 450 mg/kg, po after 3 days; conditions: in vivo, 72 h
Mus musculus [18] = assay: Toxicity in CD1 mouse assessed as survival at 450 mg/kg, po after 3 days; format: organism-based; parameters: dose 450 mg/kg, route oral; conditions: in vivo, 72 h
Method in brief: (§4)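 Healthy 2-month-old female CD1 mice (20–22 g), groups of 5–7, given one oral dose by intragastric syringe or one i.p. injection. Compound suspended in saline:Tween 80 (4:1) with sonication just before dosing; vehicle-treated controls included. Weighed and observed daily over 3 days for skin, physical aspect, activity and faeces; survival recorded at day 3.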

Mus musculus [19] = assay: Toxicity in CD1 mouse assessed as glutamic-pyruvate transaminase level at 450 mg/kg, po after 3 days; format: organism-based; parameters: dose 450 mg/kg, route oral; conditions: in vivo, 72 h; method in brief: as §3
Mus musculus [20] = assay: Toxicity in CD1 mouse assessed as glutamic-oxalacetate transaminase level at 300 mg/kg, ip after 3 days; format: organism-based; parameters: dose 300 mg/kg, route intraperitoneal; conditions: in vivo, 72 h; method in brief: as §3
Mus musculus [21] = assay: Toxicity in CD1 mouse brain at 300 mg/kg, ip after 3 days by histological study; format: organism-based; parameters: dose 300 mg/kg, route intraperitoneal; conditions: in vivo, 72 h; method in brief: as §1
Mus musculus [22] = assay: Toxicity in CD1 mouse assessed as haemoglobin level at 450 mg/kg, po after 3 days; format: organism-based; parameters: dose 450 mg/kg, route oral; conditions: in vivo, 72 h; method in brief: as §3
Mus musculus [23] = assay: Toxicity in CD1 mouse assessed as increase in weight respect to day zero at 300 mg/kg, ip after 3 days; format: organism-based; parameters: dose 300 mg/kg, route intraperitoneal; conditions: in vivo, 72 h
Method in brief: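 Healthy 2-month-old female CD1 mice (20–22 g, 5–7 per group) received one dose. Oral doses of 450 or 300 mg/kg were given by intragastric syringe; i.p. doses of 300 or 150 mg/kg by injection. Drugs were suspended in saline:Tween 80 (4:1), and a vehicle-only control was included. Mice were weighed and observed daily for 3 days. Weight change is expressed as percent relative to day zero.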

Trypanosoma cruzi [24] = assay: Growth inhibition of Trypanosoma cruzi Tulahuen 2 epimastigote at 5 uM after 5 days; format: functional; conditions: Trypanosoma cruzi, Tulahuen 2, 120 h; read-out: GI
Mus musculus [25] = assay: Toxicity in CD1 mouse lung at 300 mg/kg, ip after 3 days by histological study; format: organism-based; parameters: dose 300 mg/kg, route intraperitoneal; conditions: in vivo, 72 h; method in brief: as §1
Mus musculus [26] = assay: Toxicity in CD1 mouse assessed as leukocyte level at 450 mg/kg, po after 3 days; format: organism-based; parameters: dose 450 mg/kg, route oral; conditions: in vivo, 72 h; method in brief: as §3
Mus musculus [27] = assay: Toxicity in CD1 mouse assessed as survival at 300 mg/kg, ip after 3 days; format: organism-based; parameters: dose 300 mg/kg, route intraperitoneal; conditions: in vivo, 72 h; method in brief: as §4
Mus musculus [28] = assay: Toxicity in CD1 mouse assessed as glutamic-oxalacetate transaminase level at 450 mg/kg, po after 3 days; format: organism-based; parameters: dose 450 mg/kg, route oral; conditions: in vivo, 72 h; method in brief: as §3
Trypanosoma cruzi [29] = assay: Antitrypanosomal activity against Trypanosoma cruzi infected in po dosed CD1 mouse assessed as prevention of amastigote nest in heart administered daily for 14 days measured on day 45; format: functional, organism-based; method in brief: as §2

## CCCCCCNC(=O)N/N=C/C=C/c1ccc([N+](=O)[O-])o1
Mus musculus [1]
  Activity: Non-toxic
Mus musculus [2]
  Activity: Non-toxic
Trypanosoma cruzi [3]
  Activity: Active
Mus musculus [4]
  Activity: Non-toxic
Mus musculus [5]
  Activity: Non-toxic
Mus musculus [6]
  Activity: 31700 µL⁻¹
Mus musculus [7]
  Activity: Non-toxic
Mus musculus [8]
  Activity: 12.8 g/dL
Trypanosoma cruzi [9]
  Activity: Active
Trypanosoma cruzi [10]
  Activity: Active
Mus musculus [11]
  Activity: Toxic
Mus musculus [12]
  Activity: Non-toxic
Mus musculus [13]
  Activity: Non-toxic
Mus musculus [14]
  Activity: 76.2 IU/L
Mus musculus [15]
  Activity: Toxic
Mus musculus [16]
  Activity: Toxic
Mus musculus [17]
  Activity: 21%
Mus musculus [18]
  Activity: Non-toxic
Mus musculus [19]
  Activity: 29.4 IU/L
Mus musculus [20]
  Activity: 109 IU/L
Mus musculus [21]
  Activity: Non-toxic
Mus musculus [22]
  Activity: 16.3 g/dL
Mus musculus [23]
  Activity: 8%
Trypanosoma cruzi [24]
  inhibition of growth at 5 µM: 82%
Mus musculus [25]
  Activity: Non-toxic
Mus musculus [26]
  Activity: 32400 µL⁻¹
Mus musculus [27]
  Activity: Non-toxic
Mus musculus [28]
  Activity: 94.1 IU/L
Trypanosoma cruzi [29]
  Activity: Active
